{"source": "ChEMBL document CHEMBL1150802", "about": "“Ampicillin-resistant non-beta-lactamase-producing Haemophilus influenzae in Spain: recent emergence of clonal isolates with increased resistance to cefotaxime and cefixime” (2007)", "format_in_all_cases": "functional", "key": {"[1]": {"test_system": "Haemophilus influenzae", "experiment": "Antibacterial activity against beta-lactamase nonproducing ampicillin susceptible Haemophilus influenzae isolate by broth microdilution method", "in_short": "(§1)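 Clinical isolates were tested by broth microdilution in Haemophilus test medium following CLSI guidelines, with H. influenzae ATCC 49247 as the QC strain. β-Lactamase was detected by chromogenic nitrocefin test. ftsI was PCR-amplified and sequenced across nt 936–1640 (aa 327–540). Classes: BLNAS (no mechanism), BLNAR (ftsI substitutions), BLPAR (β-lactamase only), BLPACR (both). Agents tested were amoxicillin, amoxicillin-clavulanate (2:1), cefaclor, cefuroxime, cefotaxime and cefixime.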"}, "[2]": {"test_system": "Haemophilus influenzae", "experiment": "Antibacterial activity against beta-lactamase positive ampicillin resistant Haemophilus influenzae isolate by broth microdilution method", "in_short": "as §1"}, "[3]": {"test_system": "Haemophilus influenzae", "experiment": "Antibacterial activity against beta-lactamase nonproducing ampicillin resistant Haemophilus influenzae isolate by broth microdilution method", "in_short": "as §1"}, "[4]": {"test_system": "Haemophilus influenzae", "experiment": "Antibacterial activity against beta-lactamase producing amoxicillin-clavulanic acid-resistant Haemophilus influenzae isolate by broth microdilution method", "in_short": "as §1"}, "[5]": {"test_system": "Haemophilus influenzae", "experiment": "Antibacterial activity against beta-lactamase nonproducing ampicillin susceptible Haemophilus influenzae isolate assessed as percent susceptible isolates by broth microdilution method", "in_short": "(§2)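 Broth microdilution in Haemophilus test medium per CLSI guidelines on clinical isolates, with H. influenzae ATCC 49247 as quality-control strain; β-lactamase production detected by nitrocefin chromogenic cephalosporin test; isolates classed by β-lactamase status and ftsI (PBP 3) sequencing of amino acids 327 to 540. Agents tested: amoxicillin, amoxicillin-clavulanic acid (2:1), cefaclor, cefuroxime, cefotaxime, cefixime.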"}, "[6]": {"test_system": "Haemophilus influenzae", "experiment": "Antibacterial activity against beta-lactamase nonproducing ampicillin susceptible Haemophilus influenzae isolate assessed as percent resistant isolates by broth microdilution method", "in_short": "as §1"}, "[7]": {"test_system": "Haemophilus influenzae", "experiment": "Antibacterial activity against beta-lactamase positive ampicillin resistant Haemophilus influenzae isolate assessed as percent resistant isolates by broth microdilution method", "in_short": "as §1"}, "[8]": {"test_system": "Haemophilus influenzae", "experiment": "Antibacterial activity against beta-lactamase nonproducing ampicillin resistant Haemophilus influenzae isolate assessed as percent susceptible isolates by broth microdilution method", "in_short": "as §1"}, "[9]": {"test_system": "Haemophilus influenzae", "experiment": "Antibacterial activity against beta-lactamase nonproducing ampicillin resistant Haemophilus influenzae isolate assessed as percent resistant isolates by broth microdilution method", "in_short": "as §1"}, "[10]": {"test_system": "Haemophilus influenzae", "experiment": "Antibacterial activity against beta-lactamase producing amoxicillin-clavulanic acid-resistant Haemophilus influenzae isolate assessed as percent susceptible isolates by broth microdilution method", "in_short": "as §2"}, "[11]": {"test_system": "Haemophilus influenzae", "experiment": "Antibacterial activity against beta-lactamase producing amoxicillin-clavulanic acid-resistant Haemophilus influenzae isolate assessed as percent resistant isolates by broth microdilution method", "in_short": "as §1"}, "[12]": {"test_system": "Haemophilus influenzae", "experiment": "Antibacterial activity against Haemophilus influenzae group I isolates with ftsI gene mutation by broth microdilution method", "in_short": "as §1"}, "[13]": {"test_system": "Haemophilus influenzae", "experiment": "Antibacterial activity against Haemophilus influenzae group IIa isolates with ftsI gene mutation by broth microdilution method", "in_short": "as §1"}, "[14]": {"test_system": "Haemophilus influenzae", "experiment": "Antibacterial activity against Haemophilus influenzae group IIb isolates with ftsI gene mutation by broth microdilution method", "in_short": "as §1"}, "[15]": {"test_system": "Haemophilus influenzae", "experiment": "Antibacterial activity against Haemophilus influenzae group IIc isolates with ftsI gene mutation by broth microdilution method", "in_short": "as §1"}, "[16]": {"test_system": "Haemophilus influenzae", "experiment": "Antibacterial activity against Haemophilus influenzae group IId isolates with ftsI gene mutation by broth microdilution method", "in_short": "as §1"}, "[17]": {"test_system": "Haemophilus influenzae", "experiment": "Antibacterial activity against Haemophilus influenzae group III-like isolates with ftsI gene mutation by broth microdilution method", "in_short": "as §1"}, "[18]": {"test_system": "Haemophilus influenzae", "experiment": "(§3) Antibacterial activity against beta-lactamase nonproducing ampicillin resistant Haemophilus influenzae group IIa isolates with acrR aminoacid substitution mutation by broth microdilution method"}, "[19]": {"test_system": "Haemophilus influenzae", "experiment": "Antibacterial activity against beta-lactamase nonproducing ampicillin resistant Haemophilus influenzae group IIc isolates with acrR baseC insertion mutation by broth microdilution method"}, "[20]": {"test_system": "Haemophilus influenzae", "experiment": "Antibacterial activity against beta-lactamase nonproducing ampicillin resistant Haemophilus influenzae group IIc isolates with acrR TTA>TGA mutation at 521 position by broth microdilution method"}, "[21]": {"test_system": "Haemophilus influenzae", "experiment": "Antibacterial activity against beta-lactamase nonproducing ampicillin resistant Haemophilus influenzae group I isolates with acrR ATT deletion behind nucleotide 170 by broth microdilution method"}, "[22]": {"test_system": "Haemophilus influenzae", "experiment": "Antibacterial activity against beta-lactamase nonproducing ampicillin resistant Haemophilus influenzae group IIb isolates with acrR aminoacid substitution mutation by broth microdilution method"}, "[23]": {"test_system": "Haemophilus influenzae", "experiment": "Antibacterial activity against beta-lactamase nonproducing ampicillin resistant Haemophilus influenzae group IIc isolates with acrR aminoacid substitution mutation by broth microdilution method"}, "[24]": {"test_system": "Haemophilus influenzae", "experiment": "Antibacterial activity against beta-lactamase nonproducing ampicillin resistant Haemophilus influenzae group IIc isolates with acrR base A insertion behind nucleotide 361 by broth microdilution method"}, "[25]": {"test_system": "Haemophilus influenzae", "experiment": "as §3", "remark": "listed apart in the source"}, "[26]": {"test_system": "Haemophilus influenzae", "experiment": "Antibacterial activity against beta-lactamase nonproducing ampicillin resistant Haemophilus influenzae group IIb isolates with acrR mutation by broth microdilution method"}, "[27]": {"test_system": "Haemophilus influenzae", "experiment": "Antibacterial activity against beta-lactamase nonproducing ampicillin resistant Haemophilus influenzae group IIc isolates with acrR mutation by broth microdilution method"}, "[28]": {"test_system": "Haemophilus influenzae", "experiment": "Antibacterial activity against beta-lactamase nonproducing ampicillin resistant Haemophilus influenzae group IId isolates with acrR mutation by broth microdilution method"}, "[29]": {"test_system": "Haemophilus influenzae", "experiment": "Antibacterial activity against beta-lactamase nonproducing ampicillin resistant Haemophilus influenzae group IIc isolates with acrR base C insertion behind nucleotide 496 by broth microdilution method"}, "[30]": {"test_system": "Haemophilus influenzae", "experiment": "Antibacterial activity against beta-lactamase nonproducing ampicillin resistant Haemophilus influenzae group IIc isolates with acrR TTA>TGA mutation at 425 position by broth microdilution method"}, "[31]": {"test_system": "Haemophilus influenzae", "experiment": "Antibacterial activity against beta-lactamase positive ampicillin resistant Haemophilus influenzae isolate assessed as percent susceptible isolates by broth microdilution method", "in_short": "as §1"}}, "data": [{"molecule": "CC1(C)S[C@@H]2[C@H](NC(=O)[C@H](N)c3ccccc3)C(=O)N2[C@H]1C(=O)O", "note": "[AMPICILLIN]", "values": [{"measurement": "MIC", "setting": "[1]", "result": "≤ 0.25", "unit": "µg/mL"}, {"measurement": "MIC50", "setting": "[1]", "result": "≤ 0.25", "unit": "µg/mL"}, {"measurement": "MIC90", "setting": "[1]", "result": 0.5, "unit": "µg/mL"}, {"measurement": "MIC50", "setting": "[2]", "result": 8, "unit": "µg/mL"}, {"measurement": "MIC50", "setting": "[3]", "result": 1, "unit": "µg/mL"}, {"measurement": "MIC90", "setting": "[3]", "result": 2, "unit": "µg/mL"}, {"measurement": "MIC50", "setting": "[4]", "result": "≥ 32", "unit": "µg/mL"}, {"measurement": "MIC90", "setting": "[4]", "result": "≥ 32", "unit": "µg/mL"}, {"measurement": "Activity", "setting": "[5]", "result": 98.4, "unit": "%"}, {"measurement": "Activity", "setting": "[6]", "result": 1.6, "unit": "%"}, {"measurement": "Activity", "setting": "[7]", "result": 100, "unit": "%"}, {"measurement": "Activity", "setting": "[8]", "result": 49.2, "unit": "%"}, {"measurement": "Activity", "setting": "[9]", "result": 50.8, "unit": "%"}, {"measurement": "Activity", "setting": "[10]", "result": 0, "unit": "%"}, {"measurement": "Activity", "setting": "[11]", "result": 100, "unit": "%"}, {"measurement": "MIC", "setting": "[12]", "result": 0.5, "unit": "µg/mL"}, {"measurement": "MIC50", "setting": "[12]", "result": 0.5, "unit": "µg/mL"}, {"measurement": "MIC90", "setting": "[12]", "result": 2, "unit": "µg/mL"}, {"measurement": "MIC50", "setting": "[13]", "result": 2, "unit": "µg/mL"}, {"measurement": "MIC90", "setting": "[13]", "result": 4, "unit": "µg/mL"}, {"measurement": "MIC50", "setting": "[14]", "result": 1, "unit": "µg/mL"}, {"measurement": "MIC90", "setting": "[14]", "result": 2, "unit": "µg/mL"}, {"measurement": "MIC50", "setting": "[15]", "result": 2, "unit": "µg/mL"}, {"measurement": "MIC90", "setting": "[15]", "result": 2, "unit": "µg/mL"}, {"measurement": "MIC", "setting": "[16]", "result": 0.5, "unit": "µg/mL"}, {"measurement": "MIC50", "setting": "[16]", "result": 0.5, "unit": "µg/mL"}, {"measurement": "MIC90", "setting": "[16]", "result": 2, "unit": "µg/mL"}, {"measurement": "MIC50", "setting": "[17]", "result": 1, "unit": "µg/mL"}, {"measurement": "MIC90", "setting": "[17]", "result": 2, "unit": "µg/mL"}, {"measurement": "MIC", "setting": "[18]", "result": 4, "unit": "µg/mL"}, {"measurement": "MIC", "setting": "[19]", "result": 2, "unit": "µg/mL"}, {"measurement": "MIC", "setting": "[20]", "result": 2, "unit": "µg/mL"}, {"measurement": "MIC", "setting": "[21]", "result": 2, "unit": "µg/mL"}, {"measurement": "MIC", "setting": "[22]", "result": 2, "unit": "µg/mL"}, {"measurement": "MIC", "setting": "[23]", "result": 2, "unit": "µg/mL"}, {"measurement": "MIC", "setting": "[24]", "result": 1, "unit": "µg/mL"}, {"measurement": "MIC", "setting": "[25]", "result": 1, "unit": "µg/mL"}, {"measurement": "MIC", "setting": "[26]", "result": 1, "unit": "µg/mL"}, {"measurement": "MIC", "setting": "[27]", "result": 1, "unit": "µg/mL"}, {"measurement": "MIC", "setting": "[28]", "result": 1, "unit": "µg/mL"}, {"measurement": "MIC", "setting": "[29]", "result": 0.5, "unit": "µg/mL"}, {"measurement": "MIC", "setting": "[30]", "result": 0.5, "unit": "µg/mL"}]}, {"molecule": "N[C@@H](C(=O)N[C@@H]1C(=O)N2C(C(=O)O)=C(Cl)CS[C@H]12)c1ccccc1", "note": "[CEFACLOR ANHYDROUS]", "values": [{"measurement": "MIC50", "setting": "[1]", "result": 2, "unit": "µg/mL"}, {"measurement": "MIC90", "setting": "[1]", "result": 4, "unit": "µg/mL"}, {"measurement": "MIC50", "setting": "[2]", "result": 4, "unit": "µg/mL"}, {"measurement": "MIC90", "setting": "[2]", "result": 8, "unit": "µg/mL"}, {"measurement": "MIC50", "setting": "[3]", "result": 4, "unit": "µg/mL"}, {"measurement": "MIC50", "setting": "[4]", "result": 4, "unit": "µg/mL"}, {"measurement": "MIC90", "setting": "[4]", "result": "≥ 16", "unit": "µg/mL"}, {"measurement": "Activity", "setting": "[5]", "result": 100, "unit": "%"}, {"measurement": "Activity", "setting": "[6]", "result": 0, "unit": "%"}, {"measurement": "Activity", "setting": "[31]", "result": 91.1, "unit": "%"}, {"measurement": "Activity", "setting": "[7]", "result": 8.9, "unit": "%"}, {"measurement": "Activity", "setting": "[8]", "result": 87.9, "unit": "%"}, {"measurement": "Activity", "setting": "[9]", "result": 12.1, "unit": "%"}, {"measurement": "Activity", "setting": "[10]", "result": 75.7, "unit": "%"}, {"measurement": "Activity", "setting": "[11]", "result": 24.3, "unit": "%"}, {"measurement": "MIC", "setting": "[12]", "result": 2, "unit": "µg/mL"}, {"measurement": "MIC50", "setting": "[12]", "result": 2, "unit": "µg/mL"}, {"measurement": "MIC90", "setting": "[12]", "result": 8, "unit": "µg/mL"}, {"measurement": "MIC50", "setting": "[13]", "result": 8, "unit": "µg/mL"}, {"measurement": "MIC50", "setting": "[14]", "result": 4, "unit": "µg/mL"}, {"measurement": "MIC50", "setting": "[15]", "result": 8, "unit": "µg/mL"}, {"measurement": "MIC50", "setting": "[16]", "result": 2, "unit": "µg/mL"}, {"measurement": "MIC90", "setting": "[16]", "result": 8, "unit": "µg/mL"}, {"measurement": "MIC50", "setting": "[17]", "result": 4, "unit": "µg/mL"}]}]}
